Screening results deposited in PubChem by several laboratories.
Rows were chosen to be rich in hits. Some 27% of all compounds tested hit in one or more screens of this group.
Cav32 inh – blocks human Cav3.2 T-type calcium channel. B-score at 10 µM. 100,000 compounds, 4% hits. AID 449739. O95180. Cav3.2-expressing cells, Fluo-4 calcium fluorescence FDSS; hits give low values;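 active means single-dose well whose peak fluorescence ratio is a statistical outlier from its plate by either plate-standardised score or position-corrected B-score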
Rev-RRE block – disrupts HIV-1 Rev binding to RRE RNA; P05866; Rev peptide-RRE RNA binding, FRET; inhibition, % at 8 µM; 97,000 compounds, 0.79% hits;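 active means inhibition above the screen-wide mean plus 3 SD, cut at about 35% in these data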;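 further: 0% = median DMSO wells and 100% = median Neomycin B control wells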
Target sequence (P05866 whole entry, looked up): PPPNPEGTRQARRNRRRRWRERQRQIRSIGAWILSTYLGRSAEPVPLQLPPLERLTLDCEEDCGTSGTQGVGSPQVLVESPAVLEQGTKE
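Test system: Cy5-tagged RRE RNA duplex with fluorescein-tagged Rev peptide | Read-out: % inhibition of FRET ratio versus controls | Probe or stimulus: Labelled Rev peptide | Incubation: 5 min RNA-compound premix plus 15 min binding step, 25 °C | Technique: FRET fluorescence readout | Benchmarks: DMSO low control, neomycin B high control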
CYP2C19 inh – human CYP2C19 inhibition | P33261 | CYP2C19 Supersomes, luciferin-H EGE luminescence, 30 min | inhibition, % at 5 µM | 96,000 compounds, 21% hits | AID 778;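 active means CYP2C19 inhibition above a set limit at 5 µM in the primary screen, cut at about 50% in these data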;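 further: plate controls were negative control wells for no effect and 2.5 mM tranylcypromine positive control for full effect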
Target sequence (P33261 whole entry, looked up): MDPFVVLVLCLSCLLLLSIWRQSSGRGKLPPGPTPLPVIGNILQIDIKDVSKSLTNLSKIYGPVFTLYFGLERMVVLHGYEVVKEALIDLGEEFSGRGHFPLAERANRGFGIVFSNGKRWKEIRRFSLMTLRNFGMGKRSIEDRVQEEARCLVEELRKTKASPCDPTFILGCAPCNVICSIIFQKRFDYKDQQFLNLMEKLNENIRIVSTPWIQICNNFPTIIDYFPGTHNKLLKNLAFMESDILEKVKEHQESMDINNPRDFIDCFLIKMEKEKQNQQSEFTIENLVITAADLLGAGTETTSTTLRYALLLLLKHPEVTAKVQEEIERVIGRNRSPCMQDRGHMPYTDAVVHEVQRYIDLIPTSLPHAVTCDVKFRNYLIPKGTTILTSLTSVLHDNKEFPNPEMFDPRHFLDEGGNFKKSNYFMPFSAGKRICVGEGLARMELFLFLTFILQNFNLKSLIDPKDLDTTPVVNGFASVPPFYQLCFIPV
CYP2C9 activ – increases human cytochrome P450 2C9 activity; P11712; recombinant CYP2C9, luciferin-H conversion, luminescence; hits give high values; factor 1 = untreated enzyme, 0 = blocked; activation factor at 5 µM; 96,000 compounds, 1.4% hits; AID 1024;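 active means activation factor of 2 or more for CYP2C9 at a 5 µM dose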;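 further: 0 = sulfaphenazole-blocked wells and 1 = vehicle-only wells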
CYP2C9 inh – inhibitors of human CYP2C9; P11712; CYP2C9 Supersomes, luciferin-H conversion, luminescence; inhibition, % at 5 µM; 96,000 compounds, 20% hits; AID 777;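 active means blocking of liver enzyme CYP2C9 beyond about 50% at 5 µM, limit read from the data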
CYP2C19 activ – activators of human cytochrome P450 2C19; AID 1025; activation factor at 5 µM; 96,000 tested, under 10 active; recombinant CYP2C19, luciferin-H EGE luminescence; hits give high values; 0 = fully inhibited enzyme, 1 = untreated enzyme;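 active means activation factor of at least 2 at 5 µM in the primary screen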;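 further: 0 = wells with 2.5 mM tranylcypromine and 1 = vehicle-only wells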
The depositor's hits bear a star; . = no result shown; [ ] = dose if it differs, or a comment.

SMILES | Cav32 inh | Rev-RRE block | CYP2C19 inh | CYP2C9 activ | CYP2C9 inh | CYP2C19 activ
CCCCS(=O)(=O)c1sc2nc(C)cc(C)c2c1N | 0.24 | 4 | 89* | 2.7* | -165 | 0.1
CCCn1c(=O)[nH]c(=O)c2c1nc(-c1ccc3c(c1)OCCO3)n2CCN1CCOCC1 | 1.3 | 4 | 23 | 0.9 | 7 | 0.8
O=C1CC(c2ccc(S(=O)(=O)N3CCN(c4ccccc4)CC3)cc2)CN1 (configuration not stated) | -0.94 | -2 | 10 | 0.8 | 19 | 0.9
CCOC(=O)C(NC(C)=O)(Nc1ccc(S(=O)(=O)Nc2ccncn2)cc1)C(F)(F)F (configuration not stated) | 0.31 | 6 | . | . | . | .
O=C1CCc2cc(S(=O)(=O)N3CCC(C(=O)NC4CCCc5ccccc54)CC3)ccc2N1 (configuration not stated) | 0.24 | -2 | 12 | 0.9 | 5 | 0.9
O=C(CN1C(=O)C2CC=C(Cl)CC2C1=O)NCc1ccccc1 (configuration not stated) | . | 12 | 6 | 0.9 | 15 | 0.9
CCN1CCCC1CNS(=O)(=O)c1cc(Br)cc2c1N(C(=O)C1CC1)CC2 (configuration not stated) | 1.5 | . | -5 | 0.5 | 48 | 1
Fc1cccc(NC(=S)Nc2ccc(Br)cc2)c1 | -2.2 | 2 | 82* | 0.4 | 58* | 0.2
O=C(NCCCN1CCOCC1)c1cc2cc(Cl)cc(Cl)c2oc1=O | . | 10 | . | . | . | .
COC(=O)c1ccccc1NC1CC(=O)N(c2c(C)cccc2C)C1=O (configuration not stated) | -2.2 | 5 | 34 | 0.2 | 78* | 0.7
N#CC1=C(N)SC(N)=C(C#N)C1c1cccc(Oc2ccccc2)c1 | -2.1 | 80* | 42 | 0.1 | 92* | 0.6
O=C(O)CCC(=O)c1cccc2ccccc12 | 0.21 | . | -5 | 1.2 | -21 | 1.1
CCOC(=O)CSc1nc2ccccc2c(=O)n1Cc1ccco1 | -1.4 | . | 7 | 0.8 | 19 | 0.9
CCOC(=O)CC(=O)CSc1ncnc2c1cnn2-c1ccccc1 | 0.12 | 17 | 27 | 0.6 | 37 | 0.7
O=C(CCSc1nnc(-c2ccco2)o1)Nc1ccc(Cl)cc1 | -1.6 | . | -3 | 1 | -4 | 1
Cc1ccc(SCC(=O)Nc2cccc(-c3nnc(-c4ccco4)o3)c2)cc1 | 0.0021 | 9 | 23 | 0.1 | 91* | 0.8
COc1cc(OC)cc(-c2nc(N)n[nH]2)c1 | -0.68 | 2 | 52* | 0.9 | 13 | 0.5
Cc1c([N+](=O)[O-])c(C(=O)Nc2ccc3c(c2)OCCO3)nn1C | 0.94 | 8 | 68* | 0.9 | 5 | 0.3
CC1CN(Cc2nc3c(c(=O)[nH]c(=O)n3C)n2CC(N)=O)CC(C)O1 (configuration not stated) | . | -1 | -16 | 0.9 | 12 | 1.2
CC(=O)c1c(C)nc(-c2ccccc2)nc1NC(=O)C(C)C | 0.65 | 2 | 43 | 0.3 | 74* | 0.6
O=C(NCc1ccccc1F)c1ccc2c(c1)OCO2 | 0.66 | 9 | 73* | 0.9 | 10 | 0.3
COc1ccc(N(C(C)=O)S(=O)(=O)c2cc(OC)ccc2OC)cc1 | -1.7 | 1 | 28 | 0.5 | 50* | 0.7
CCCNC(=S)Nc1ccc(Br)cc1 | -0.15 | 0 | 44 | 0.7 | 30 | 0.6
CC(NC(=O)c1cccnc1)c1ccc2c(c1)OCO2 (configuration not stated) | 0.98 | -2 | 41 | 0.9 | 13 | 0.6
CCCCCCN(C(=O)CCCCCN1C(=O)NC(c2ccccc2)C(C(=O)OCc2ccccc2)=C1C)C(C(=O)NCCCC)c1ccc(OCC(=O)OC)c(C(=O)OC)c1 (configuration not stated) | -1.8 | . | . | . | . | .
SMILES | Cav32 inh | Rev-RRE block | CYP2C19 inh | CYP2C9 activ | CYP2C9 inh | CYP2C19 activ
CN1c2ccccc2C(O)=C(C(=O)Nc2ccccc2)S1(=O)=O | -0.13 | 4 | -7 | 0.2 | 76* | 1.1
N#Cc1ccccc1Sc1ccccc1C(=O)Nc1ccccc1 | . | -3 | 52* | 0.5 | 50 | 0.5
O=C(O)c1cccc(S(=O)(=O)N2CCCC2)c1 | -0.033 | 9 | 6 | 0.8 | 21 | 0.9
CCN(Cc1ccccc1)S(=O)(=O)c1ccc(S(=O)(=O)N(Cc2cccc(OC)c2)CC2CCCO2)cc1 (configuration not stated) | -6.7* | 5 | 15 | 0.5 | 55* | 0.8
O=c1c2cc(N3CCOCC3)ccc2[nH]c(=S)n1CCCN1CCCC1 | . | -1 | -14 | 1 | -2 | 1.1
CC(C)(C)NC(=O)C12CCC(C)(c3nc4ccccc4nc31)C2(C)C (configuration not stated) | -1.5 | 5 | 22 | 0.8 | 19 | 0.8
CCn1nc(NC(=O)c2ccncc2)c2cc3ccccc3nc21 | 0.2 | 2 | 70* | 0.3 | 67* | 0.3
O=C(NC1CCCCC1)c1cc(-c2ccco2)on1 | . | 3 | 0 | 2.8* | -176 | 1
CCOCCn1c(SC)nc2c1c(=O)[nH]c(=O)n2C | 0.03 | 4 | -13 | 1 | -4 | 1.1
Cc1c(C(=O)N2CCCC2)sc(NC(=O)c2ccccc2)c1C#N | -0.67 | 9 | . | . | . | .
CC(C)C(c1nnnn1C1CCCC1)N1CCc2ccccc21 (configuration not stated) | -2.6 | 7 | 30 | 0.4 | 57* | 0.7
c1cc2c3c(cccc3c1)NC1(CCCCCC1)N2 | -0.91 | . | 87* | 0.4 | 62* | 0.1
O=C(O)c1ccc(-c2cccc(Cl)c2)o1 | -0.39 | 1 | . | . | . | .
COc1ccc(O)c(-c2cn[nH]c2-c2cccs2)c1 | -1.3 | 12 | 99* | 0.1 | 88* | 0
CC(=O)c1cccc(NC(=O)Cc2ccc3c(c2)CCCC3)c1 | -0.84 | 12 | 17 | 2.6* | -164 | 0.8
NS(=O)(=O)c1ccc2c(c1)C1C=CCC1C(C1CC=CCC1)N2 (configuration not stated) | -3.2 | 21 | 8 | 0.9 | 15 | 0.9
Cc1nn(C)c(C)c1/C=N/O | -0.081 | 10 | -14 | 1.2 | -21 | 1.1
COc1ccc(NS(=O)(=O)c2ccc(SC)cc2)cc1 | -2.3 | 8 | 100* | 0 | 96* | 0
O=C(CN(Cc1ccco1)C(=O)CNS(=O)(=O)c1ccccc1)NCc1ccc(F)cc1 | -0.96 | -1 | 61* | 0.4 | 62* | 0.4
COc1ccc(NC(=O)c2cc(-c3cccs3)on2)cc1OC | 0.025 | 0 | 18 | 1.1 | -9 | 0.8
CCOc1ccccc1NC(=O)N1CCCC1C(=O)Nc1ccc(-n2cnnn2)c(C)c1 (configuration not stated) | 0.13 | . | 70* | 0.2 | 79* | 0.3
C/C(CC(=O)NCc1ccco1)=N\NC(=O)Cc1ccccc1 | -1.1 | 3 | 7 | 1 | 0 | 0.9
O=C(N/N=C/c1ccc2cccc(OCc3ccccc3)c2n1)c1ccc(Br)cc1 | -4* | -6 | 25 | 0.5 | 48 | 0.7
